KCNQ1 block: inhibitors of human KCNQ1 channel, primary screen, cell-based, thallium flux, high-throughput; Potassium voltage-gated channel subfamily KQT member 1 (Homo sapiens), P51787; CHO-K1 KCNQ1, FluxOR thallium flux fluorescence; hits give high values; B-score at 10 µM; actives 1.3% (n = 310,000); AID 2642, 2010;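 active means compounds whose thallium flux B-score, printed positive for inhibition, exceeds three library SD while starting fluorescence stays within three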;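 further: channel opened by potassium depolarization with thallium stimulus after 20 min compound exposure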
Target sequence (P51787 whole entry, looked up): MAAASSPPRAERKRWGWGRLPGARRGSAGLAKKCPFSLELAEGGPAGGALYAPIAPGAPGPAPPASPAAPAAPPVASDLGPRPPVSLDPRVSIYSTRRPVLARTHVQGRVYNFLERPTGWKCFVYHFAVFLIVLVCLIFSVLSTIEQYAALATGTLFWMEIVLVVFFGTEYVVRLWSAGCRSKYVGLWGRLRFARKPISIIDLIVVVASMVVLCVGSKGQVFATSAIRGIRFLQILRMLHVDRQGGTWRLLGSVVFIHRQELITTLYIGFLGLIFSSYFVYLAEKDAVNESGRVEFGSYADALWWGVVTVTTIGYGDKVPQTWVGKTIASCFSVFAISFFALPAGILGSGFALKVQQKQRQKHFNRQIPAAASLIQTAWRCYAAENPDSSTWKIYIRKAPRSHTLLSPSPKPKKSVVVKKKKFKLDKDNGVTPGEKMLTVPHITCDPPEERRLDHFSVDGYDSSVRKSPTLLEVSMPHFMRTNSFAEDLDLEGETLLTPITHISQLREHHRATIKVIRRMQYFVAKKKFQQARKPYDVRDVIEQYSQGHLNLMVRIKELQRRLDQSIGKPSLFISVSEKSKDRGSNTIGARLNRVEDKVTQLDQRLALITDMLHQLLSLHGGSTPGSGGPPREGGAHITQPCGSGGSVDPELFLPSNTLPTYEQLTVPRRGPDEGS
hERG protect: hERG rescue from dofetilide block, primary screen, cell-based, CHO-hERG, FluxOR thallium flux, dofetilide IC70; Voltage-gated inwardly rectifying potassium channel KCNH2 (Homo sapiens), Q12809; dofetilide IC70 present; activation (rescue from dofetilide block), less the hit threshold, % at 10 µM; actives 0.51% (n = 310,000);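 active means activation above the mean of controls blocked by dofetilide plus 5 SD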;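 further: thallium influx through hERG after potassium depolarization seen as dye fluorescence rise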
KCNK9 block: KCNK9 potassium channel inhibitors, primary screen, HEK293 cells, thallium flux; Potassium channel subfamily K member 9 (Homo sapiens), Q9NPC2; FluxOR thallium flux fluorescence; hits give low values; B-score at 10 µM; actives 1.2% (n = 310,000); AID 488922, 2010;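 active means ratio B-score over 3 SD below the library mean, with starting fluorescence within 5 SD of its mean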;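 further: negative B-score means less thallium flux so channel inhibition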
KCNQ1 act: potentiators or activators of KCNQ1 channel, primary screen, cell-based, thallium flux, high-throughput; Potassium voltage-gated channel subfamily KQT member 1 (Homo sapiens), P51787; CHO-K1 KCNQ1, thallium flux FluxOR fluorescence; hits give high values; B-score at 10 µM; actives 0.35% (n = 310,000);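 active means fluorescence ratio B-score, a plate-corrected score, at least three library SD, with initial intensity B-score within 5 SD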
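Test system: CHO-K1 cells stably expressing KCNQ1 / Medium: assay buffer / Also added: depolarizing K+/Tl+ stimulus, K2SO4 and Tl2SO4 each 12.5 mM in 5x stock / Incubation: 90 min dye loading and 20 min compound exposure, both at room temperature / Signal: thallium influx via FluxOR fluorescence, kinetic imaging / Evaluation: B score of baseline-normalized fluorescence ratio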
KCNK3 block: human KCNK3 channel inhibitors, primary screen, CHO cells, FluxOR thallium flux, B-score. actives 0.84% (n = 340,000). B-score at 10 µM. AID 602410, 2012. FluxOR fluorescence; hits give low values;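 active means B-score under library mean minus 4 SD, starting fluorescence ratio at most library mean plus 5 SD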;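 further: more negative B-score means stronger inhibition of thallium flux through KCNK3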
KCNK9 block conf: KCNK9 potassium channel inhibitors, confirmation, HEK293 cells, thallium flux, duplicate; inhibition, % at 10 µM; AID 492992, 2010; actives 43% (n = 4,900); FluxOR thallium flux fluorescence; shares compounds with KCNK9 block;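 active means thallium signal inhibited by more than 5 SD of the compound-free buffer control wells, on both duplicate plates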;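 further: 0% = assay buffer control wells without compound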
Kir2-1 spec: mouse Kir2.1 channel inhibition, confirmation, selectivity assay for KCNK9 modulator project, cell-based, HEK293, thallium flux. actives 4% (n = 4,900). inhibition, % at 10 µM. Kir2.1 cells, FluxOR thallium flux fluorescence. shares compounds with KCNK9 block. AID 492993, 2010;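 active means thallium signal drop more than 5 SD beyond the mean of the no-compound control wells, seen in both duplicate plates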;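 further: signal is fluorescence rise after thallium addition divided by baseline fluorescence; plate controls were assay buffer only for no effect and full block by chlorpromazine control for full effect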
HEK293 Tl ctr: thallium flux in non-induced HEK293 cells, confirmation, counter-screen for KCNK9 inhibitor project, cell-based, second counter screen, non-induced KCNK9-HEK293. inhibition, % at 10 µM. shares compounds with KCNK9 block. actives 40% (n = 4,900). FluxOR thallium flux;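 active means thallium signal drop beyond 5 SD of the untreated control mean, on both duplicate plates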;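 further: plate controls were buffer only IC0 wells for no effect and SID17386958 at its maximal inhibitory level for full effect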
The depositor's hits bear a star; i = inactive; nt = not tested or not shown. Compounds with a hit are over-represented: about 3.1% of the library has one in this group of screens.

SMILES	KCNQ1 block	hERG protect	KCNK9 block	KCNQ1 act	KCNK3 block	KCNK9 block conf	Kir2-1 spec	HEK293 Tl ctr
CCOC(=O)c1[nH]c(C)c(C(=O)OCC(=O)NC(C)c2ccc(F)cc2)c1C (configuration not stated)	nt	nt	nt	nt	i	nt	nt	nt
CCN1CCN(Cc2c(O)ccc3c(=O)c(-c4ccccc4OC)coc23)CC1	i	-7	i	i	i	nt	nt	nt
Oc1ccc(Nc2nnc(-c3ccc(O)cc3)c3ccccc23)cc1	i	-9	i	i	i	nt	nt	nt
Cc1cc(C(=O)Cn2nnc(-c3ccc(Cl)cc3)n2)c(C)n1-c1ccccc1	i	-19	i	i	i	i	i	i
S=c1[nH]nc(C2COc3ccccc3O2)o1 (configuration not stated)	i	-1	i	i	i	nt	nt	nt
O=C(Nn1c(SCc2ccc(F)cc2)nc2ccsc2c1=O)c1ccccc1	i	-11	-11*	i	i	74%*	i	46%*
CC(=O)c1c(C)[nH]c(C(=O)CN(C)CC(=O)Nc2ccccc2Cl)c1C	nt	nt	nt	nt	i	nt	nt	nt
Oc1[nH]c2ccc(Br)cc2c1N=NC(=S)Nc1ccc(F)cc1	i	-13	i	i	i	nt	nt	nt
Cc1ccc(Cn2ccc(NC(=O)c3cc(CC(C)C)on3)n2)cc1	i	-11	i	i	i	i	i	i
CCOC(=O)N1CCc2c(sc3c2c(=O)n(Cc2ccccc2)c(=O)n3Cc2cccc(C)c2)C1	i	-6	i	i	i	i	i	i
N#Cc1ccsc1NC(=O)CN1C(=O)NC2(CCCCC2)C1=O	i	1	i	i	i	nt	nt	nt
CC1Nc2ncnc(N3CCc4ccccc4C3)c2N(Cc2ccc(Cl)cc2)C1=O (configuration not stated)	i	-7	-11*	i	i	34%*	i	30%*
O=C(Cc1ccccc1)Nc1ccccc1C(=O)NCC1CCCO1 (configuration not stated)	i	-3	i	i	i	nt	nt	nt
COc1cccc(C2c3[nH]c4ccccc4c3CCN2Cc2cccn2-c2ncccn2)c1 (configuration not stated)	i	-21	-8.3*	i	i	40%*	i	48%*
O=C(COc1ccccc1[N+](=O)[O-])Nc1ccccc1N1CCCCC1	i	-9	i	i	i	nt	nt	nt
CC(=O)Nc1ccc(Nc2nc(-c3cc4ccccc4oc3=O)cs2)cc1	i	-1	i	i	i	nt	nt	nt
Cc1ccc(C)c(OCC(O)CN2CCC(CN3C(=O)c4cccc5cccc(c45)C3=O)CC2)c1 (configuration not stated)	i	-22	i	i	i	i	i	i
COc1cc(OC)nc(Oc2ccccc2C(=O)Oc2cccc(C)c2)n1	i	0	-9.5*	i	i	34%*	i	36%*
Cc1ccccc1C1CCCN(Cc2nc(C3CC3)no2)C1 (configuration not stated)	i	-7	i	i	i	i	i	i
CN(CC(=O)Nc1ccc(F)cc1)C(=O)c1cn(-c2ccccc2)nc1-c1cccs1	nt	nt	nt	nt	i	nt	nt	nt
COc1cccc2[nH]c3c(N4CCCCC4)ncnc3c12	i	-10	i	i	i	nt	nt	nt
Cn1c2ccccc2c2c(C(=O)NCc3ccco3)cn(C3CCCCC3)c(=O)c21	i	-11	i	i	i	nt	nt	nt
O=C(COC(=O)c1ccccc1C(=O)c1ccccc1)Nc1ccc(SC(F)F)cc1	i	-10	-12*	i	i	i	i	32%*
O=C(CN1CCN(CN2C(=O)NC3(CCCCCC3)C2=O)CC1)Nc1ccc(F)cc1	nt	nt	nt	nt	i	nt	nt	nt
COc1cccc(OCCNc2cc(Cl)ccc2[N+](=O)[O-])c1	i	-20	-12*	i	i	54%*	i	34%*
SMILES	KCNQ1 block	hERG protect	KCNK9 block	KCNQ1 act	KCNK3 block	KCNK9 block conf	Kir2-1 spec	HEK293 Tl ctr
Cc1cccc(CN2C(=O)[C@H]3Cc4c([nH]c5ccccc45)C(C)(C)N3C2=O)c1	i	-19	i	i	i	i	i	i
CC(C)(C)N1C(=O)[C@H]2[C@@H](c3ccc(Br)cc3)N3C(=O)N(c4cccc(Cl)c4)C(=O)[C@@]3(Cc3ccccc3)[C@H]2C1=O	i	-5	-8.4*	i	i	i	i	26%*
O=C(NCCn1cc(SCc2ccccc2)c2ccccc21)c1c(F)cccc1F	i	-12	i	i	i	nt	nt	nt
O=C(N/N=C/c1cccs1)c1cc(-c2ccc3ccccc3c2)n[nH]1	i	-9	i	i	i	nt	nt	nt
C=CC(n1cncn1)C(O)(c1ccccc1)c1ccccc1 (configuration not stated)	i	-12	i	i	i	nt	nt	nt
O=C(Nc1ccon1)c1cc(-c2ccccc2)nc2ccccc12	nt	nt	nt	nt	i	nt	nt	nt
COc1ccccc1-c1nc(C#N)c(N2CCN(C(c3ccccc3)c3ccccc3)CC2)o1	i	-6	i	i	i	nt	nt	nt
CCN(CC)S(=O)(=O)c1ccc(C(=O)N2CCN(CCN3C(=O)c4cccc5cccc(c45)C3=O)CC2)cc1	i	0	i	i	nt	nt	nt	nt
CC(Oc1ccc(F)cc1)C(=O)Nc1ccccc1N1CCCCC1 (configuration not stated)	6*	-13	-8.5*	i	i	52%*	46%*	32%*
CCOC(=O)c1ccc(-n2c(C)nc3c(cnn3-c3ccccc3Cl)c2=O)cc1	i	-17	i	i	i	i	i	i
O=C(Nc1cccc(-c2csc(-c3ccccc3)n2)c1)c1cccs1	i	-6	-12*	i	i	45%*	i	i
CC(C)NC(=O)c1onc(CSc2ccc(Cl)cc2)c1C(=O)NC(C)C	i	-8	i	i	i	i	i	i
CCOc1ccccc1NC(=O)c1ccc(Cl)c(NC(=O)CC(c2ccccc2)c2ccccc2)c1	i	-4	-9.9*	i	i	49%*	i	30%*

Screening results as filed in PubChem BioAssay.
